In ChEMBL document CHEMBL1138316, “Design, synthesis, and melatoninergic activity of new azido- and isothiocyanato-substituted indoles” (J Med Chem, 2007):
Calls of active or inactive are those of the source. No cut-off for these calls is given here.

Key:
Format in all cases: functional
[1] = Agonist activity at melatonin receptor in Xenopus laevis melanophores assessed as effect on pigment granule distribution
Procedure, shortened: (§1)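 Agonist response in Xenopus laevis melanophores was tested up to a highest concentration of 100 µM and reported as pEC50. Values are the mean ± SEM of triplicate experiments.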

Xenopus laevis [2] = species on record: Xenopus laevis; test: Agonist activity at melatonin receptor in Xenopus laevis melanophores assessed as effect on pigment granule distribution at 100 uM relative to melatonin
Procedure, shortened: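 In Xenopus laevis melanophores, maximal agonist action at 100 µM was expressed as a percentage of the response to 1 nM melatonin. Data come from triplicate experiments.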

[3] = Antagonist activity at melatonin receptor in Xenopus laevis melanophores assessed as reduction of melatonin-induced pigment aggregation
Procedure, shortened: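 Antagonism of the melatonin response in Xenopus laevis melanophores was reported as pIC50. Values are the mean ± SEM of triplicate experiments.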

Xenopus laevis [4] = species on record: Xenopus laevis; test: Agonist activity at melatonin receptor in Xenopus laevis melanophores assessed as effect on pigment granule distribution at 100 uM; procedure, shortened: as §1

Structure (SMILES)	Log EC50 [1]	Activity (Xenopus laevis [2]) [%]	Log IC50 [3]	Activity (Xenopus laevis [4])
COc1ccc2[nH]cc(CCNC(C)=O)c2c1 [MELATONIN]	-10.07			
S=C=NCCCc1c[nH]c2ccccc12		31	-3.92	
COc1ccc2[nH]cc(CCCN=[N+]=[N-])c2c1			-5.03	inactive
[N-]=[N+]=NCCCc1cc2ccccc2[nH]1			-4.72	inactive
COc1ccc2[nH]cc(CCN=C=S)c2c1			-5.47	inactive
COc1ccc2[nH]c(CCCN=C=S)cc2c1		41	-4.47	
[N-]=[N+]=NCCCc1c[nH]c2ccccc12			-4.79	inactive
S=C=NCCCn1ccc2ccccc21		28	-4.04	
COc1ccc2[nH]cc(CCCN=C=S)c2c1			-4.49	inactive
COc1ccc2[nH]cc(CCN=[N+]=[N-])c2c1			-5.09	inactive
COc1ccc2[nH]c(CCCN=[N+]=[N-])cc2c1			-4.15	inactive
CC(=O)NCCc1c(Cc2ccccc2)[nH]c2ccccc12 [LUZINDOLE]			-5.61	inactive
S=C=NCCCc1cc2ccccc2[nH]1		38	-4.35	
COc1ccc2c(ccn2CCCN=[N+]=[N-])c1			-4.81	inactive
COc1ccc2c(ccn2CCCN=C=S)c1			-4.91	inactive
[N-]=[N+]=NCCCn1ccc2ccccc21			-4.82	inactive
